Source: ChEMBL document CHEMBL2380289, “Ligand based approach to L-type calcium channel by imidazo[2,1-b]thiazole-1,4-dihydropyridines: from heart activity to brain affinity” (J Med Chem, 2013)

System: Ileum
Assay: Relaxant activity in potassium depolarized guinea pig ileum longitudinal smooth muscle assessed as inhibition of calcium-induced contraction
Type: functional, tissue-based
Conditions: Cavia porcellus
Method in brief: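 K⁺-depolarized (80 mM) guinea pig ileum longitudinal smooth muscle is used. Calcium-induced contraction is measured with cumulative compound addition.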

Row | Compound | IC50
1 | COC(=O)C1=C(C)NC(C)=C(C(=O)OC)C1c1c(-c2ccccn2)nc2sccn12 | 2570 nM
2 | CCOC(=O)C1=C(C)NC(C)=C(C(=O)OCC)C1c1c(-c2cc(OC)ccc2OC)nc2sccn12 | 46 nM
3 | COC(=O)C1=C(C)NC(C)=C(C(=O)OC)C1c1c(-c2ccccn2)nc2sc(C)cn12 | 2810 nM

System: not listed separately
Assay: Negative inotropic activity in guinea pig left atrium assessed as decrease in developed tension at 10^-5 M relative to control
Type: functional, Cavia porcellus, Cardiac atrium
Set-up: scale not given: the % may be the effect or the level left
Conditions: not given

Row | Compound | Activity
4 | COC(=O)C1=C(C)NC(C)=C(C(=O)OC)C1c1c(-c2ccccn2)nc2sccn12 | 58%

System: not listed separately
Assay: Negative inotropic activity in guinea pig left atrium assessed as decrease in developed tension at 10^-4 M relative to control
Type: functional, Cavia porcellus, Cardiac atrium
Set-up: scale not given: the % may be the effect or the level left
Conditions: not given

Row | Compound | Activity
5 | CCOC(=O)C1=C(C)NC(C)=C(C(=O)OCC)C1c1c(-c2cc(OC)ccc2OC)nc2sccn12 | 93%

Biological target: not listed separately
Assay: Displacement of [3H]-PN200-110 from L-type calcium channel in Hartley guinea pig ventricular membrane […] after 90 mins
Set-up: species or system Cavia porcellus
Conditions: not given

Row | Compound | IC50 | Ki
6 | CCOC(=O)C1=C(C)NC(C)=C(C(=O)OCC)C1c1c(-c2cc(OC)ccc2OC)nc2sccn12 | 1430 nM | 510 nM

System: not listed separately
Assay: Negative chronotropic activity in guinea pig right atrium assessed as decrease in atrial rate at 10^-4 M relative to control
Type: functional, Cavia porcellus, Cardiac atrium
Set-up: scale not given: the % may be the effect or the level left
Conditions: not given
Method in brief: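 The read-out is decrease in rate of spontaneously beating isolated guinea pig right atrium at 10⁻⁴ M. It is expressed as percent change from control, n = 7−8.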

Row | Compound | Activity
7 | COC(=O)C1=C(C)NC(C)=C(C(=O)OC)C1c1c(-c2ccccn2)nc2sccn12 | 71%
8 | COC(=O)C1=C(C)NC(C)=C(C(=O)OC)C1c1c(-c2ccccn2)nc2sc(C)cn12 | 72%

Organism: Cavia porcellus
Assay: Displacement of [3H]-PN200-110 from L-type calcium channel in Hartley guinea pig atrial membrane at 100 uM after 90 mins relative to control
Type: cell membranes
Conditions: Cardiac atrium

Row | Compound | %max
9 | CCOC(=O)C1=C(C)NC(C)=C(C(=O)OCC)C1c1c(-c2cc(OC)ccc2OC)nc2sccn12 | 76%

Biological target: not listed separately
Assay: Displacement of [3H]-PN200-110 from L-type calcium channel in Hartley guinea pig atrial membrane after 90 mins
Type: cell membranes, Cavia porcellus, Cardiac atrium
Conditions: not given
Method in brief: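 Guinea pig atrial membranes are labelled at the 1,4-DHP site with (+)-[5-methyl-3H]PN200-110 at 0.5 nM. Competitor is added over 0.001−100 μM from 10⁻² M DMSO stocks diluted in buffer. Results are given as IC50 and Ki, mean ± SEM. Student's t-test is applied with P<0.001.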

Row | Compound | IC50 | Ki
10 | CCOC(=O)C1=C(C)NC(C)=C(C(=O)OCC)C1c1c(-c2cc(OC)ccc2OC)nc2sccn12 | 78 nM | 17 nM

System: not listed separately
Assay: Negative chronotropic activity in guinea pig right atrium assessed as decrease in atrial rate at 10^-5 M relative to control
Type: functional, Cavia porcellus, Cardiac atrium
Set-up: scale not given: the % may be the effect or the level left
Conditions: not given

Row | Compound | Activity
11 | CCOC(=O)C1=C(C)NC(C)=C(C(=O)OCC)C1c1c(-c2cc(OC)ccc2OC)nc2sccn12 | 88%

System: not listed separately
Assay: Negative inotropic activity in guinea pig left atrium assessed as decrease in developed tension
Type: functional, tissue-based
Conditions: Cavia porcellus, Cardiac atrium
Method in brief: (§1)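 Isolated guinea pig atria are used, with left atria driven at 1 Hz. Compounds are added cumulatively. EC50 is derived from log concentration−response curves by Litchfield–Wilcoxon probit analysis, n = 6−7. EC50 is not calculated when the maximal effect is below 50%.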

Row | Compound | EC50
12 | COC(=O)C1=C(C)NC(C)=C(C(=O)OC)C1c1c(-c2ccccn2)nc2sccn12 | 540 nM
13 | CCOC(=O)C1=C(C)NC(C)=C(C(=O)OCC)C1c1c(-c2cc(OC)ccc2OC)nc2sccn12 | 1160 nM

System: Ileum
Assay: Relaxant activity in potassium depolarized guinea pig ileum longitudinal smooth muscle assessed as inhibition of calcium-induced contraction at 5x10'-7 M relative to control
Type: functional, Cavia porcellus
Set-up: scale not given: the % may be the effect or the level left
Conditions: not given

Row | Compound | Activity
14 | CCOC(=O)C1=C(C)NC(C)=C(C(=O)OCC)C1c1c(-c2cc(OC)ccc2OC)nc2sccn12 | 85%

System: not listed separately
Assay: Selectivity ratio of EC50 for negative chronotropic activity in guinea pig right atrium to EC50 for negative inotropic activity in guinea pig left atrium
Type: functional, Cavia porcellus, Cardiac atrium
Conditions: not given

Row | Compound | Ratio EC50
15 | COC(=O)C1=C(C)NC(C)=C(C(=O)OC)C1c1c(-c2ccccn2)nc2sccn12 | 45

System: HEK293
Assay: Displacement of [3H]-PN200-110 from voltage-gated calcium channel subunit alpha Cav1.2a (unknown origin) expressed in HEK293 cells at 100 uM after 90 mins by liquid scintillation counting analysis relative to control
Type: cell-based
Conditions: Homo sapiens

Row | Compound | %max
16 | CCOC(=O)C1=C(C)NC(C)=C(C(=O)OCC)C1c1c(-c2cc(OC)ccc2OC)nc2sccn12 | 94%

Organism: Cavia porcellus
Assay: Displacement of [3H]-PN200-110 from L-type calcium channel in Hartley guinea pig ventricular membrane […] after 90 mins relative to control
Conditions: not given

Row | Compound | %max
17 | CCOC(=O)C1=C(C)NC(C)=C(C(=O)OCC)C1c1c(-c2cc(OC)ccc2OC)nc2sccn12 | 91%

System: Aorta
Assay: Relaxant activity in potassium depolarized guinea pig aortic strips assessed as inhibition of calcium-induced contraction at 10^-4 M relative to control
Type: functional, Cavia porcellus
Set-up: scale not given: the % may be the effect or the level left
Conditions: not given
Method in brief: (§2)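 Guinea pig aortic strips and ileum longitudinal smooth muscle are depolarized with 80 mM K⁺. The read-out is percent inhibition of calcium-induced contraction. Aorta is tested at 10⁻⁴ M and ileum at 10⁻⁵ M.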

Row | Compound | Activity
18 | CCOC(=O)C1=C(C)NC(C)=C(C(=O)OCC)C1c1c(-c2cc(OC)ccc2OC)nc2sccn12 | 29%
19 | COC(=O)C1=C(C)NC(C)=C(C(=O)OC)C1c1c(-c2ccccn2)nc2sc(C)cn12 | 13%

System: Ileum
Assay: Relaxant activity in potassium depolarized guinea pig ileum longitudinal smooth muscle assessed as inhibition of calcium-induced contraction at 10^-5 M relative to control
Type: functional, Cavia porcellus
Set-up: scale not given: the % may be the effect or the level left
Conditions: not given
Method in brief: as §2

Row | Compound | Activity
20 | COC(=O)C1=C(C)NC(C)=C(C(=O)OC)C1c1c(-c2ccccn2)nc2sccn12 | 87%
21 | COC(=O)C1=C(C)NC(C)=C(C(=O)OC)C1c1c(-c2ccccn2)nc2sc(C)cn12 | 78%

System: not listed separately
Assay: Displacement of [3H]-PN200-110 from voltage-gated calcium channel subunit alpha Cav1.2a (unknown origin) expressed in HEK293 cells after 90 mins by liquid scintillation counting analysis
Type: cell-based, Homo sapiens
Conditions: not given
Method in brief: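 Intact HEK-293 cells stably transfected with a rabbit Cav1.2a (α1c-a) plasmid are used. They are incubated with 0.5 nM (+)-[5-methyl-3H]PN200-110 plus competitor at 0.001−100 μM, from 10⁻² M DMSO stocks diluted in buffer. IC50 values are given as mean ± SEM.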

Row | Compound | IC50 | Ki
22 | CCOC(=O)C1=C(C)NC(C)=C(C(=O)OCC)C1c1c(-c2cc(OC)ccc2OC)nc2sccn12 | 860 nM | 300 nM

System: not listed separately
Assay: Negative chronotropic activity in guinea pig right atrium assessed as decrease in atrial rate
Type: functional, tissue-based
Conditions: Cavia porcellus, Cardiac atrium
Method in brief: as §1

Row | Compound | EC50
23 | COC(=O)C1=C(C)NC(C)=C(C(=O)OC)C1c1c(-c2ccccn2)nc2sccn12 | 24400 nM
24 | CCOC(=O)C1=C(C)NC(C)=C(C(=O)OCC)C1c1c(-c2cc(OC)ccc2OC)nc2sccn12 | 2630 nM
25 | COC(=O)C1=C(C)NC(C)=C(C(=O)OC)C1c1c(-c2ccccn2)nc2sc(C)cn12 | 39900 nM

Biological target: not listed separately
Assay: Displacement of [3H]-PN200-110 from L-type calcium channel dihydropyridine binding site in Wistar rat cortex homogenate after 60 mins by liquid scintillation spectometric analysis
Type: tissue-based
Conditions: not given
Method in brief: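 Competition binding on rat cortex homogenate with (+)-[5-methyl-3H]PN200-110. Compounds are dissolved in DMSO as 10⁻² M stocks and diluted in buffer. Six displacer concentrations are tested, each in triplicate. IC50 is obtained by −log probit analysis and Ki by the Prusoff method. Values are mean ± SEM of 3−5 separate experiments done in triplicate.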

Row | Compound | IC50 | Ki
26 | CCOC(=O)C1=C(C)NC(C)=C(C(=O)OCC)C1c1c(-c2cc(OC)ccc2OC)nc2sccn12 | 240 nM | 170 nM

System: not listed separately
Assay: Negative inotropic activity in guinea pig left atrium assessed as decrease in developed tension at 10^-6 M relative to control
Type: functional, Cavia porcellus, Cardiac atrium
Set-up: scale not given: the % may be the effect or the level left
Conditions: not given

Row | Compound | Activity
27 | COC(=O)C1=C(C)NC(C)=C(C(=O)OC)C1c1c(-c2ccccn2)nc2sc(C)cn12 | 42%

Organism: Rattus norvegicus
Assay: Displacement of [3H]-PN200-110 from L-type calcium channel dihydropyridine binding site in Wistar rat cortex homogenate at 100 uM after 60 mins by liquid scintillation spectometric analysis relative to control
Type: tissue-based
Conditions: not given
Method in brief: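 Binding on rat cortex homogenate using (+)-[5-methyl-3H]PN200-110. The read-out is percent of maximal radioligand displacement at 100 μM test compound. Compounds are made up as 10⁻² M DMSO stocks and diluted in buffer. Values are from 3−5 separate experiments done in triplicate.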

Row | Compound | %max
28 | CCOC(=O)C1=C(C)NC(C)=C(C(=O)OCC)C1c1c(-c2cc(OC)ccc2OC)nc2sccn12 | 98%

System: Aorta
Assay: Relaxant activity in potassium depolarized guinea pig aortic strips assessed as inhibition of calcium-induced contraction at 5x10'-5 M relative to control
Type: functional, Cavia porcellus
Set-up: scale not given: the % may be the effect or the level left
Conditions: not given

Row | Compound | Activity
29 | COC(=O)C1=C(C)NC(C)=C(C(=O)OC)C1c1c(-c2ccccn2)nc2sccn12 | 28%
